Data taken from paper PMC3806060 (Journal of medicinal chemistry, 2013).
Entries after “also recorded” stand apart in the source; their conditions may differ. Like-named read-outs stand apart in the source and are kept apart here. Values belong to the molecule of their own block, whether it stands above or below them.

Assays:
Bcl-2 [1] = target: T1, Bcl-2 (Homo sapiens, UniProt P10415); conditions: read-out: Ki, binding to Bcl-2; cited from earlier work
Bcl-xL [2] = target: T2, Bcl-xL (Homo sapiens, UniProt Q07817); conditions: read-out: Ki, binding to Bcl-xL; cited from earlier work
[3] = tested on: animal model of human cancer; conditions: cited from earlier work
Bcl-2 [4] = target: T1, Bcl-2; assay: FP based competitive binding assay, Bcl-2; conditions: for Times less potent than compound 4 in binding to Bcl-2: versus 4
Bcl-xL [5] = target: T2, Bcl-xL; assay: FP based competitive binding assay, Bcl-xL; conditions: versus 8
Summary of the method: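 Competitive fluorescence-polarization assay for Bcl-xL: pre-incubated Bcl-xL (10 nM) and fluorescent probe (2 nM) with serial dilutions of test compound, room temperature, 2 h, gentle shaking. Millipolarization plotted against total compound concentration. IC50 obtained by nonlinear regression; Ki calculated from IC50.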

[6] = tested on: H146 small-cell lung cancer cell line; assay: Cell growth inhibition assay; format: cell-based, Human
[7] = tested on: H146 small-cell lung cancer xenograft; assay: Antitumor efficacy in the H146 xenograft tumor model; format: in vivo, SCID mice; conditions: for Antitumor activity / Tumor regression: daily, 5 days a week for 2 weeks
Summary of the method: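 Subcutaneous dorsal xenografts in SCID mice: 5 × 10^6 H146 cells with Matrigel, one tumor per mouse. At 100–150 mm3 (mean 126 mm3), animals randomized into groups of 8. Vehicle or test compound given i.v. at 15 mg/kg, daily, 5 days/week for 2 weeks. Tumor size and body weight measured 3×/week during and 2×/week after dosing. Data are mean tumor volume ± SEM; two-way ANOVA and unpaired two-tailed t test, P < 0.05.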

H146 xenograft tumors = assay: Western blot of H146 xenograft tumor tissue for cleavage of PARP and caspase-3; format: in vivo, SCID mice; conditions: single dose 15 mg/kg i.v., 3 and 6 h time points
Summary of the method: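 SCID mice carried subcutaneous H146 xenografts (5 × 10^6 cells with Matrigel) of approximately 100 mm3. They received a single 15 mg/kg i.v. dose of test compound or vehicle. Tumors were harvested at 3, 6 or 24 h, and western blot measured total and cleaved PARP and caspase-3.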

Mcl-1 = Mcl-1 (Homo sapiens, UniProt Q07820); assay: FP based competitive binding assay, Mcl-1; conditions: at concentrations as high as 2 μM
[8] = tested on: small-cell lung cancer cell lines; format: cell-based, Human; conditions: for IC50: Homo sapiens
Summary of the method: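 H146, H1963, H187 and H1417 small-cell lung cancer lines were maintained in RPMI-1640 with 10% FBS. Cells were exposed to various concentrations of test compound for 4 days. WST-8 was added for a further 1–2 h and absorbance read at 450 nm. IC50 was calculated against untreated cells, with at least three independent experiments per line.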

[9] = cited from earlier work
[10] = tested on: H146 small-cell lung cancer xenograft; conditions: 25 mg/kg, i.v., 5 days per week for 2 weeks; cited from earlier work

T1 sequence (P10415 whole entry): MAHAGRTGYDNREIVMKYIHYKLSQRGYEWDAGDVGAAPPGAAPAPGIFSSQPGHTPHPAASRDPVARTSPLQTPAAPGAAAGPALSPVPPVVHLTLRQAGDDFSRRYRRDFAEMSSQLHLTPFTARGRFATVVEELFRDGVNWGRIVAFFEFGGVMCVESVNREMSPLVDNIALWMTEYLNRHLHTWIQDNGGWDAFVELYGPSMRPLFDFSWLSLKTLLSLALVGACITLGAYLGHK
Mcl-1, sequence (Q07820 whole entry): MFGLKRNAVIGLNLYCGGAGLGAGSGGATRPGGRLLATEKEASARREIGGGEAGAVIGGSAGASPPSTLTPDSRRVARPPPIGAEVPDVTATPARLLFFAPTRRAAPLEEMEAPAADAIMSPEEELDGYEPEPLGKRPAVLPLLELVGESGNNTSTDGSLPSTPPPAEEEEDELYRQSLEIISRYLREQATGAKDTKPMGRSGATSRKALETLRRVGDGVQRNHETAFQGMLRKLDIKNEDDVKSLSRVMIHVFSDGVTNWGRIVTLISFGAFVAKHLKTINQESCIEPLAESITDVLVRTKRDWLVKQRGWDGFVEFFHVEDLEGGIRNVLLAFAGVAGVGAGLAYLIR
T2 sequence (Q07817 whole entry): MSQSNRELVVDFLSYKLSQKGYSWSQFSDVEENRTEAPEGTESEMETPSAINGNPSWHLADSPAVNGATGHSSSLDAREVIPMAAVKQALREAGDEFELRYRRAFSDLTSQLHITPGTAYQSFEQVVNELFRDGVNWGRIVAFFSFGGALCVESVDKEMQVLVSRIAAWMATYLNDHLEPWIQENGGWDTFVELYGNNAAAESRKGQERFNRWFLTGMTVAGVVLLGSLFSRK

Structure (SMILES): CCn1c(C)c(C(=O)O)c(-c2cccc(N3CCN(c4ccc(NS(=O)(=O)c5ccc(N[C@H](CCN6CCC(O)CC6)CSc6ccccc6)c(S(=O)(=O)C(F)(F)F)c5)cc4)CC3)c2)c1-c1ccc(Cl)cc1 [Compound 6, BM-957]
- Ki (Bcl-2 [1]): < 1 nM
- Ki (Bcl-xL [2]): < 1 nM
- Tumor regression [3]: achieved tumor regression

- Times less potent than compound 8 in binding to Bcl-2 (Bcl-2 [4]; versus 8): 4 times
- Times less potent than compound 8 in binding to Bcl-xL (Bcl-xL [5]): 2 times
Structure (SMILES): Cc1c(C(N)=O)c(-c2cccc(N3CCN(c4ccc(NS(=O)(=O)c5ccc(N[C@H](CCN(C)C)CSc6ccccc6)c([N+](=O)[O-])c5)cc4)CC3)c2)c(-c2ccc(Cl)cc2)n1C [Compound 9, (R)-5-(4-Chlorophenyl)-4-(3-(4-(4-(4-(4-(dimethylamino)-1-(phenylthio)butan-2-ylamino)-3-nitrophenylsulfonamido)phenyl)piperazin-1-yl)phenyl)-1,2-dimethyl-1H-pyrrole-3-carboxamide]
- Times less potent than compound 8 in H146 cell growth inhibition ([6]; versus 8): 6 times

- Times less potent than compound 4 in binding to Bcl-2 (Bcl-2 [4]): 100 times
Structure (SMILES): Cc1c(Cl)c(-c2cccc(N3CCN(c4ccc(NS(=O)(=O)c5ccc(N[C@H](CCN(C)C)CSc6ccccc6)c([N+](=O)[O-])c5)cc4)CC3)c2)c(-c2ccc(Cl)cc2)n1C [Compound 13, (R)-N-(4-(4-(3-(4-Chloro-2-(4-chlorophenyl)-1,5-dimethyl-1H-pyrrol-3-yl)phenyl)piperazin-1-yl)phenyl)-4-(4-(dimethylamino)-1-(phenylthio)butan-2-ylamino)-3-nitrobenzenesulfonamide]
- Times less potent than compound 4 in H146 cell growth inhibition ([6]; versus 4): > 100 times

- Times less potent than compound 4 in binding to Bcl-2 (Bcl-2 [4]): 100 times
Structure (SMILES): Cc1c(C(F)(F)F)c(-c2cccc(N3CCN(c4ccc(NS(=O)(=O)c5ccc(N[C@H](CCN(C)C)CSc6ccccc6)c([N+](=O)[O-])c5)cc4)CC3)c2)c(-c2ccc(Cl)cc2)n1C [Compound 14, (R)-N-(4-(4-(3-(2-(4-Chlorophenyl)-1,5-dimethyl-4-(trifluoromethyl)-1H-pyrrol-3-yl)phenyl)piperazin-1-yl)phenyl)-4-(4-(dimethylamino)-1-(phenylthio)butan-2-ylamino)-3-nitrobenzenesulfonamide]
- Times less potent than compound 4 in H146 cell growth inhibition ([6]; versus 4): > 100 times

- Binding to Mcl-1 (Mcl-1): no appreciable binding
Structure (SMILES): CCn1c(C)c(C(=O)NS(C)(=O)=O)c(-c2cccc(N3CCN(c4ccc(NS(=O)(=O)c5ccc(N[C@H](CCN(C)C)CSc6ccccc6)c([N+](=O)[O-])c5)cc4)CC3)c2)c1-c1ccc(Cl)cc1 [Compound 31, (R)-5-(4-Chlorophenyl)-4-(3-(4-(4-(4-(4-(dimethylamino)-1-(phenylthio)butan-2-ylamino)-3-nitrophenylsulfonamido)phenyl)piperazin-1-yl)phenyl)-1-ethyl-2-methyl-N-(methylsulfonyl)-1H-pyrrole-3-carboxamide]
- Antitumor activity ([7]; 15 mg/kg i.v.): strong antitumor activity
- Tumor regression ([7]; 15 mg/kg i.v.): partial tumor regression
- Cleavage of PARP and caspase-3 in H146 tumor tissue (H146 xenograft tumors): robust cleavage of PARP and caspase-3

- Times less potent than compound 4 in binding to Bcl-2 (Bcl-2 [4]): > 10 times
Structure (SMILES): Cc1c(C#N)c(-c2cccc(N3CCN(c4ccc(NS(=O)(=O)c5ccc(N[C@H](CCN(C)C)CSc6ccccc6)c([N+](=O)[O-])c5)cc4)CC3)c2)c(-c2ccc(Cl)cc2)n1C [Compound 15, (R)-N-(4-(4-(3-(2-(4-Chlorophenyl)-4-cyano-1,5-dimethyl-1H-pyrrol-3-yl)phenyl)piperazin-1-yl)phenyl)-4-(4-(dimethylamino)-1-(phenylthio)butan-2-ylamino)-3-nitrobenzenesulfonamide]
- Times less potent than compound 4 in H146 cell growth inhibition ([6]; versus 4): 8 times

- IC50 ([8]; read-out: IC50, cancer cell growth inhibition): 1 to 2 nM
- IC50 ([8]; read-out: IC50, cell growth inhibition): 1 to 2.3 nM
- Weight loss ([7]; H146 xenograft efficacy study, 15 mg/kg i.v., during or after treatment): < 5%
Structure (SMILES): Cc1c(C(=O)NS(C)(=O)=O)c(-c2cccc(N3CCN(c4ccc(NS(=O)(=O)c5ccc(N[C@H](CCN(C)C)CSc6ccccc6)c([N+](=O)[O-])c5)cc4)CC3)c2)c(-c2ccc(Cl)cc2)n1C(C)C [Compound 32, (R)-5-(4-Chlorophenyl)-4-(3-(4-(4-(4-(4-(dimethylamino)-1-(phenylthio)butan-2-ylamino)-3-nitrophenylsulfonamido)phenyl)piperazin-1-yl)phenyl)-1-isopropyl-2-methyl-N-(methylsulfonyl)-1H-pyrrole-3-carboxamide]
- Times more potent than compound 1 in cell growth inhibition ([8]; versus 1, each of H1963, H187, H1417, based on IC50): > 50 times
- Times more potent than compound 2 in cell growth inhibition ([8]; versus 2, each of H1963, H187, H1417, based on IC50): > 10 times
- Antitumor activity ([7]; 15 mg/kg i.v.): strong antitumor activity
- Tumor regression ([7]; 15 mg/kg i.v.): rapid, complete and durable tumor regression; also recorded: rapid, complete and persistent tumor regression
- Mice with measurable tumors, of 8 treated ([7]; day 62, 18 days after end of treatment, 15 mg/kg i.v.): none
- Average tumor size ([7]; day 117, 8 mice, 130 mm^3 at start of treatment (day 33)): 47 mm^3
- Mice without measurable tumors ([7]; day 117, 74 days after end of treatment, 8 mice, 15 mg/kg i.v.): 50%
- Cleavage of PARP and caspase-3 in H146 tumor tissue (H146 xenograft tumors): robust cleavage of PARP and caspase-3
- Binding to Mcl-1 (Mcl-1): no appreciable binding; also recorded: does not show any appreciable binding

Structure (SMILES): CCn1c(C)c(C(=O)O)c(-c2cccc(N3CCN(c4ccc(NS(=O)(=O)c5ccc(N[C@H](CCN(C)C)CSc6ccccc6)c([N+](=O)[O-])c5)cc4)CC3)c2)c1-c1ccc(Cl)cc1 [Compound 5]
- Chemical stability [9]: excellent chemical stability
- Ki (Bcl-2 [1]): < 1 nM
- Ki (Bcl-xL [2]): < 1 nM
- Antitumor activity in H146 xenograft model [10]: failed to achieve long-lasting tumor regression
- Times more potent than compound 4 in H146 cell growth inhibition ([6]; versus 4): 8 times

Structure (SMILES): Cc1c(C(=O)O)c(-c2cccc(N3CCN(c4ccc(NS(=O)(=O)c5ccc(N[C@H](CCN(C)C)CSc6ccccc6)c([N+](=O)[O-])c5)cc4)CC3)c2)c(-c2ccc(Cl)cc2)n1C [Compound 4]
- Chemical stability [9]: excellent chemical stability
- Ki (Bcl-2 [1]): < 1 nM
- Ki (Bcl-xL [2]): < 1 nM
